The values that follow come from ChEMBL document CHEMBL1149162 (J Med Chem, 2004).

Assay [1] deals with T1, D(4) dopamine receptor (Homo sapiens) (UniProt P21917).
T1 sequence (whole entry): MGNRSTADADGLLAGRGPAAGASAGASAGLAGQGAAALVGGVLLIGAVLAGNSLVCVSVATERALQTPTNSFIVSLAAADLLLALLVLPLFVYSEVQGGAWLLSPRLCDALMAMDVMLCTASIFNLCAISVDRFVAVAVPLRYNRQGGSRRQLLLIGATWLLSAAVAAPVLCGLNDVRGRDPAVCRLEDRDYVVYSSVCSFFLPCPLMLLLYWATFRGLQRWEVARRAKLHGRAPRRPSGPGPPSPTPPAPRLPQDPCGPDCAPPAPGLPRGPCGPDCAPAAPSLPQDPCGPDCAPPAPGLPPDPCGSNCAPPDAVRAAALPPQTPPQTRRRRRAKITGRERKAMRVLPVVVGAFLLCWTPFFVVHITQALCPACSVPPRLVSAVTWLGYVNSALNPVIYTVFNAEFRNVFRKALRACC
As to the kind of experiment: D4 efficacy against human Dopamine receptor D4 expressed in HEK293 cells. Type of assay: functional, cell-based.

The target in assay [2] is T2, D(4) dopamine receptor (Homo sapiens, UniProt P21917).
T2 sequence (P21917 whole entry): T1 sequence (whole entry)
As to the kind of experiment: Binding affinity against human Dopamine receptor D4 by [3H]-spiperone displacement.

A further assay concerns the target D(2) dopamine receptor (Homo sapiens, UniProt P14416). Kind of assay: Binding affinity against human Dopamine receptor D2 using [3H]spiperone as radioligand.
Assay [3] concerns the target T1, D(4) dopamine receptor (Homo sapiens). Kind of assay: D4 efficacy was measured using recombinant human D4 receptor expressed in HEK293 cells. Type of assay: functional, cell-based. The gist of the method: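 Human D4.4 coexpressed with Gαq05 in HEK293 cells, plated 20 000 cells/well and cultured 2 days. Cells loaded 1 h at room temperature with 4 μM Fluo-4 plus 0.04% Pluronic F-127 in DPBS, washed four times. Compound added on FLIPR and calcium fluorescence recorded for 3 min. Data normalized to 10 μM dopamine response. EC50 is concentration giving 50% signal. n ≥ 3, ±SEM.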

Assay [4] has as its target T2, D(4) dopamine receptor. Kind of assay: Effective concentration against human Dopamine receptor D4.
In assay [5] the target is T2, D(4) dopamine receptor. Kind of assay: D4 efficacy was measured using recombinant human Dopamine receptor D4 expressed in HEK293 cells. Type of assay: cell-based. The gist of the method:
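Human D4.4 co-expressed with Gαq05 in HEK293 cells, seeded at 20 000 cells/well and cultured 2 days. Loaded 1 h at room temperature with 4 μM Fluo-4 and 0.04% Pluronic F-127 in DPBS, then washed. Compound added on FLIPR and calcium fluorescence read for 3 min. EC50 is the concentration giving 50% signal; efficacy is % activation relative to 10 μM dopamine; n ≥ 3.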

As usually defined, the Ki is a measure of affinity in units of concentration, obtained from inhibition or displacement. A low value points to higher affinity. By EC50 is commonly meant the concentration needed to bring the measured effect to its halfway point.

D(2) dopamine receptor, sequence (P14416 whole entry): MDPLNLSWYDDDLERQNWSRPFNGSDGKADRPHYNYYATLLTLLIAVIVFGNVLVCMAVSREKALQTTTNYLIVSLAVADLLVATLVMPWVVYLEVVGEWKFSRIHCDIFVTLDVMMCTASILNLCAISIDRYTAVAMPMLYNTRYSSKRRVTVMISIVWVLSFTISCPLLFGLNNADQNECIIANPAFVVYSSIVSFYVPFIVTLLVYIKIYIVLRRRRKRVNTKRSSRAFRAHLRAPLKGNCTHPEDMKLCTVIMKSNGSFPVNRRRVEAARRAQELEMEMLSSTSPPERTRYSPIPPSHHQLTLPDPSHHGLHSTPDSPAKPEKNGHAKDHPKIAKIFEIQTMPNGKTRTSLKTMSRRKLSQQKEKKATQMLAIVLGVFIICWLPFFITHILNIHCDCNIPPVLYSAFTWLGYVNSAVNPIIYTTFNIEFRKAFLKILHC

On to `COc1cccc(N2CCN(Cc3nc4ccccc4[nH]3)CC2)c1`, for which the Efficacy in assay [1] was 5%. The compound also returned a Ki on D(4) dopamine receptor [2] of 26.5 nM.
In the case of `Clc1ccc(N2CCN(Cc3nc4ccccc4[nH]3)CC2)cc1`, the Ki was above 10000 nM at D(2) dopamine receptor and 14.8 nM at D(4) dopamine receptor [2]. Further, in assay [1], the Efficacy was 4.7%.
On to `Clc1cccc(N2CCN(Cc3nc4ccccc4[nH]3)CC2)c1`, for which the results for the Ki on D(2) dopamine receptor and at D(4) dopamine receptor [2] were above 10000 nM and 9.6 nM, respectively. Besides, in assay [3], the Efficacy came out at 3.8%.
Take `COc1ccc(N2CCN(Cc3nc4ccccc4[nH]3)CC2)cc1`: the Efficacy in assay [1] was found to be 4.8%. The same compound returned a Ki on D(4) dopamine receptor [2] of 20.4 nM.
In turn, `c1cncc(N2CCN(Cc3nc4ccccc4[nH]3)CC2)c1` returned an Efficacy in assay [1] of 24.9%. In addition, at D(4) dopamine receptor [2], affinity was put at a Ki of 376 nM.
Take `Fc1ccc(N2CCN(Cc3nc4ccccc4[nH]3)CC2)cc1`: in assay [1], the Efficacy was found to be 9.9%. The compound further came in with a Ki on D(4) dopamine receptor [2] of 79.6 nM.
With `Clc1ccccc1N1CCN(Cc2nc3ccccc3[nH]2)CC1`, on D(4) dopamine receptor [4], the EC50 worked out at 1 nM. The compound further yielded a Ki on D(4) dopamine receptor [2] of 8.5 nM.
For `c1ccc2[nH]c(CN3CCN(c4ccncc4)CC3)nc2c1`, in assay [1], the Efficacy worked out at 4.8%. On D(4) dopamine receptor [2], this compound came in with a Ki above 10000 nM.
Take `Clc1ccc(N2CCN(Cc3cc4ccccn4n3)CC2)cc1`: the Ki at D(2) dopamine receptor came out at 1310 nM; on D(4) dopamine receptor [2], 2.7 nM. Moreover, the EC50 on D(4) dopamine receptor [4] stood at 154 nM.
For `c1ccc(N2CCN(Cc3nc4ccccc4[nH]3)CC2)nc1` [ABT-724], at D(4) dopamine receptor [5], the EC50 was 12.4 nM. At D(4) dopamine receptor [2], this compound showed a Ki of 167 nM.
Compound `c1ccc(N2CCN(Cc3nc4ccccc4[nH]3)CC2)cc1` registered a 50% effective concentration (EC50) at D(4) dopamine receptor [4] of 10.1 nM. The same compound came in with an Efficacy in assay [1] of 37.5%. This compound yielded a Ki at D(4) dopamine receptor [2] of 52 nM.
`COc1ccccc1N1CCN(Cc2nc3ccccc3[nH]2)CC1` gave an EC50 at D(4) dopamine receptor [4] of 5.6 nM. On D(4) dopamine receptor [2], this compound showed a Ki of 4.3 nM.
Consider `Clc1ccccc1N1CCN(Cc2nc3ccc[nH]c-3n2)CC1`, for which the inhibition constant Ki on D(2) dopamine receptor was above 10000 nM; on D(4) dopamine receptor [2], 719 nM. For the same compound, on D(4) dopamine receptor [4], the EC50 was 10000 nM.
